# The source made the active and inactive calls. The rule behind the calls is not given here.
# Experiments:
# [1] = Binding affinity to Xenopus laevis oocyte CNGA1/CNGB1 assessed as inhibition of 2 mM cGMP-induced currents at +50 mV potential at 5 uM by patch-clamp method; settings: read-out: Kd(app)
# Summary of the method: (§1)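 Rod CNGA1 plus CNGB1 cRNA (2:1; 33 ng plus 67 ng) co-injected into stage IV–V Xenopus oocytes, held at 16–18 °C. Inside-out excised patches recorded 3–7 days after injection. Channels were maximally activated with 2 mM cGMP, and compound was added. Steps ran from 0 to −50 and +50 mV. Currents with no cGMP were subtracted, and KD was fitted to a single-site block equation (mean ± SD).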
# [2] = Drug degradation in 0.1 M phosphate buffer at pH 7.4 assessed as human butyrylcholinestase-mediated compound hydrolysis rate at 50 uM during first 1 min by spectrophotometric analysis; settings: pH 7.4, 1 min
# [3] = Binding affinity to Xenopus laevis oocyte CNGA1/CNGB1 assessed as inhibition of 2 mM cGMP-induced currents at -50 mV potential at 5 uM by patch-clamp method; settings: read-out: Kd(app); summary of the method: as §1
# Xenopus laevis [4] = organism: Xenopus laevis; assay: Inhibition of Xenopus laevis oocyte CNGA1/CNGB1 assessed as inhibition of currents at +50 mV potential at 2 uM by patch-clamp method in presence of 100 uM cGMP
# Summary of the method: (§2)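 Heteromeric rod CNG channels from oocytes co-injected with CNGA1 and CNGB1 cRNA (33 ng:67 ng, 2:1), held at 16–18 °C and recorded 3–7 days later. Excised inside-out patches were stepped from 0 to −50 to +50 mV with sub-saturating cGMP (50 or 100 µM), with or without blocker. Currents without cGMP were subtracted and filtered at 300 Hz. Block was read at +50 mV.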
# Xenopus laevis [5] = organism: Xenopus laevis; assay: Inhibition of Xenopus laevis oocyte CNGA1/CNGB1 assessed as inhibition of cGMP-induced currents at +50 mV potential at 1 uM by patch-clamp method in presence of 50 uM cGMP; summary of the method: as §2
# Xenopus laevis [6] = organism: Xenopus laevis; assay: Inhibition of Xenopus laevis oocyte CNGA1/CNGB1 assessed as inhibition of cGMP-induced currents at +50 mV potential at 1 uM by patch-clamp method in presence of 100 uM cGMP; summary of the method: as §2
# Xenopus laevis [7] = organism: Xenopus laevis; assay: Inhibition of Xenopus laevis oocyte CNGA1/CNGB1 assessed as inhibition of currents at +50 mV potential at 2 uM by patch-clamp method in presence of 50 uM cGMP; summary of the method: as §2
Structure (SMILES),Kd [1],Drug degradation [2],Kd [3],inhibition (Xenopus laevis [4]),inhibition (Xenopus laevis [5]),inhibition (Xenopus laevis [6]),inhibition (Xenopus laevis [7])
CCCCNc1ccc(C(=O)NCCN(C)C)cc1,4.4 µM,8.4 nmol/min/mg,28.6 µM,–,–,–,–
CCCCNc1ccc(C(=S)NCCN(C)C)cc1,0.6 µM,–,3.9 µM,–,–,–,–
CCCCCCCCNc1ccc(C(=O)NCCN(C)C)cc1,–,1.2 nmol/min/mg,–,–,–,–,–
CCCCNc1ccc(C(=O)OCCN(C)C)cc1 [TETRACAINE],–,132 nmol/min/mg,–,Active,Active,Active,Active
CCCCCCCCNc1ccc(C(=O)OCCN(C)C)cc1,1 µM,213 nmol/min/mg,2.4 µM,Active,Active,Active,Active
CCCCCCCCNc1ccc(C(=S)NCCN(C)C)cc1,0.7 µM,–,1.8 µM,–,–,–,–
